Experimental data reported in ChEMBL document CHEMBL4325887, “Lipophilic Permeability Efficiency Reconciles the Opposing Roles of Lipophilicity in Membrane Permeability and Aqueous Solubility” (J Med Chem, 2018).
Converted amounts (≈) assume the structure as drawn. Where a SMILES comes first, the peptide text is derived from it. [ ]: non-standard residue; d: D form. NMeY = CN[C@@H](Cc1ccc(O)cc1)C(=O)O; NMeF = CN[C@@H](Cc1ccccc1)C(=O)O; dNMeF = CN[C@H](Cc1ccccc1)C(=O)O; NMeA = CN[C@@H](C)C(=O)O; dNMeA = CN[C@H](C)C(=O)O; Sar = CNCC(=O)O

How the values were obtained:
[1] = Apparent permeability in human Caco2 cells; format: ADME, cell-based; settings: Caco-2
Method in brief: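 Apical-to-basolateral permeation (Papp, ×10-6 cm/s) was measured in quadruplicate. Compound was quantified by selected-mass UPLC-MS.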

[2] = Apparent permeability in low-efflux MDCK2 cells at 2 uM by lucifer yellow dye-based UPLC-MS analysis; format: ADME, cell-based, Canis lupus familiaris, MDCK-II; settings: dog, MDCK
[3] = 1,9-decadiene/aqueous buffer solution partition coefficient, log D of the compound in PBS at pH 7.4 by shake flask method; format: physicochemical
[4] = Thermodynamic aqueous solubility of compound in pH 7.4 PBS by UPLC-MS analysis; format: physicochemical; settings: PBS pH 7.4, pH 7.4; read-out: Therm_solubility
[5] = Apparent permeability of compound in pH 7.4 PBS after 16 hrs by PAMPA assay; format: ADME

Structure (SMILES)	Papp [1] [×10⁻⁶ cm/s]	Papp at 2 µM [2] [×10⁻⁶ cm/s]	logD hydrocarbon water [3]	solubility thermodynamic [4] [µM]	Papp at 16 h [5] [×10⁻⁶ cm/s]
CC[C@H]1OC(=O)[C@H](C)[C@@H](O[C@H]2C[C@@](C)(OC)[C@@H](O)[C@H](C)O2)[C@H](C)[C@@H](O[C@@H]2O[C@H](C)C[C@H](N(C)C)[C@H]2O)[C@](C)(O)C[C@@H](C)/C(=N/OCOCCOC)[C@H](C)[C@@H](O)[C@]1(C)O	> 10				
CC(C)C[C@@H]1NC(=O)[C@H](C)NC(=O)[C@H](Cc2ccc(O)cc2)N(C)C(=O)[C@H](Cc2ccccc2)NC(=O)CN(C)C(=O)[C@@H]2CCCN2C(=O)[C@@H](Cc2ccccc2)N(C)C1=O (cyclo(AL[dNMeF]P[Sar]F[NMeY]))			-2.44	10 (≈ 8.38 µg/mL)	0.2
CC[C@H](C)[C@@H]1NC(=O)[C@H](Cc2ccc(O)cc2)N(C)C(=O)[C@H](Cc2ccccc2)NC(=O)CN(C)C(=O)[C@@H]2CCCN2C(=O)[C@@H](Cc2ccccc2)N(C)C(=O)[C@H](C)NC1=O (cyclo(A[dNMeF]P[Sar]F[NMeY]I))			-1.52	9 (≈ 7.54 µg/mL)	
CC[C@H](C)[C@@H]1NC(=O)[C@H](C)N(C)C(=O)[C@H](Cc2ccccc2)NC(=O)CN(C)C(=O)[C@@H]2CCCN2C(=O)[C@@H](Cc2ccccc2)N(C)C(=O)[C@H](CC(C)C)NC1=O (cyclo(F[NMeA]IL[dNMeF]P[Sar]))			0.71	16 (≈ 12.6 µg/mL)	5.9
CC[C@H](C)[C@@H]1NC(=O)[C@H](Cc2ccccc2)N(C)C(=O)[C@H](Cc2ccccc2)NC(=O)CN(C)C(=O)[C@@H]2CCCN2C(=O)[C@@H](Cc2ccccc2)N(C)C(=O)[C@H](CC(C)C)NC1=O (cyclo(F[NMeF]IL[dNMeF]P[Sar]))			2.13	2.3 (≈ 1.99 µg/mL)	2.3
CC[C@H](C)[C@@H]1NC(=O)[C@H](Cc2ccc(O)cc2)N(C)C(=O)[C@H](Cc2ccccc2)NC(=O)CN(C)C(=O)[C@@H]2CCCN2C(=O)[C@@H](C)N(C)C(=O)[C@H](CC(C)C)NC1=O (cyclo(F[NMeY]IL[dNMeA]P[Sar]))			-1.71		1.3
CC[C@H](C)[C@@H]1NC(=O)[C@H](Cc2ccc(O)cc2)N(C)C(=O)[C@H](Cc2ccccc2)NC(=O)CN(C)C(=O)[C@H](C)N(C)C(=O)[C@@H](Cc2ccccc2)N(C)C(=O)[C@H](CC(C)C)NC1=O (cyclo(F[NMeY]IL[dNMeF][NMeA][Sar]))			0.92	37 (≈ 32.1 µg/mL)	7.8
CC[C@H]1OC(=O)[C@H](C)[C@@H](O[C@H]2C[C@@](C)(OC)[C@@H](O)[C@H](C)O2)[C@H](C)[C@@H](O[C@@H]2O[C@H](C)C[C@H](N(C)C)[C@H]2O)[C@](C)(O)C[C@@H](C)CN(C)[C@H](C)[C@@H](O)[C@]1(C)O [AZITHROMYCIN]	1 to 3				
CC[C@H]1OC(=O)[C@H](C)[C@@H](O[C@H]2C[C@@](C)(OC)[C@@H](O)[C@H](C)O2)[C@H](C)[C@@H](O[C@@H]2O[C@H](C)C[C@H](N(C)C)[C@H]2O)[C@](C)(OC)C[C@@H](C)C(=O)[C@H](C)[C@@H](O)[C@]1(C)O [CLARITHROMYCIN]	> 10				
CC[C@H]1OC(=O)[C@H](C)[C@@H](O[C@H]2C[C@@](C)(OC)[C@@H](O)[C@H](C)O2)[C@H](C)[C@@H](O[C@@H]2O[C@H](C)C[C@H](N(C)C)[C@H]2O)[C@](C)(O)C[C@@H](C)C(=O)[C@H](C)[C@@H](O)[C@]1(C)O [ERYTHROMYCIN]	1 to 3		-3.9		

Second part, led by results:

Papp [1] [×10⁻⁶ cm/s]	Papp at 2 µM [2] [×10⁻⁶ cm/s]	logD hydrocarbon water [3]	solubility thermodynamic [4] [µM]	Structure (SMILES)	Papp at 16 h [5] [×10⁻⁶ cm/s]
	0.5	2.43	33 (≈ 40.2 µg/mL)	C/C=C/C[C@@H](C)[C@@H](O)[C@H]1C(=O)N[C@@H]([C@@H](C)O)C(=O)N(C)CC(=O)N(C)[C@@H](CC(C)C)C(=O)N[C@@H](C(C)C)C(=O)N(C)[C@@H](CC(C)C)C(=O)N[C@@H](C)C(=O)N[C@H](C)C(=O)N(C)[C@@H](CC(C)C)C(=O)N(C)[C@@H](CC(C)C)C(=O)N(C)[C@@H](C(C)C)C(=O)N1C	
	1.8	3.94	22 (≈ 25.2 µg/mL)	CC[C@@H]1NC(=O)[C@H](CC(C)C)N(C)C(=O)[C@H](C(C)C)N(C)C(=O)[C@H](CC(C)C)N(C)C(=O)[C@H](CC(C)C)N(C)C(=O)[C@@H](C)NC(=O)[C@H](C)NC(=O)[C@H](CC(C)C)N(C)C(=O)[C@H](C(C)C)NC(=O)[C@H](CC(C)C)N(C)C(=O)CN(C)C1=O	
	0.7	3.86	0.12 (≈ 0.146 µg/mL)	C/C=C/C[C@@H](C)[C@@H](O)[C@H]1C(=O)N[C@@H](C(C)C)C(=O)N(C)CC(=O)N(C)[C@@H](CC(C)C)C(=O)N[C@@H](C(C)C)C(=O)N(C)[C@@H](CC(C)C)C(=O)N[C@@H](C)C(=O)N[C@H](C)C(=O)N(C)[C@@H](CC(C)C)C(=O)N(C)[C@@H](CC(C)C)C(=O)N(C)[C@@H](C(C)C)C(=O)N1C	
		4.14	0.005 (≈ 0.00622 µg/mL)	C/C=C/C[C@@H](C)[C@@H](OC(C)=O)[C@H]1C(=O)N[C@@H](CC)C(=O)N(C)CC(=O)N(C)[C@@H](CC(C)C)C(=O)N[C@@H](C(C)C)C(=O)N(C)[C@@H](CC(C)C)C(=O)N[C@@H](C)C(=O)N[C@H](C)C(=O)N(C)[C@@H](CC(C)C)C(=O)N(C)[C@@H](CC(C)C)C(=O)N(C)[C@@H](C(C)C)C(=O)N1C	
	1.4	3.18	27 (≈ 32.1 µg/mL)	C/C=C/C[C@@H](C)[C@@H](O)[C@H]1C(=O)N[C@@H](C)C(=O)N(C)CC(=O)N(C)[C@@H](CC(C)C)C(=O)N[C@@H](C(C)C)C(=O)N(C)[C@@H](CC(C)C)C(=O)N[C@@H](C)C(=O)N[C@H](C)C(=O)N(C)[C@@H](CC(C)C)C(=O)N(C)[C@@H](CC(C)C)C(=O)N(C)[C@@H](C(C)C)C(=O)N1C	
		2.61	2.2 (≈ 2.65 µg/mL)	C/C=C/C[C@@H](C)[C@H]1OC(=O)[C@H](C(C)C)N(C)C(=O)[C@H](CC(C)C)N(C)C(=O)[C@H](CC(C)C)N(C)C(=O)[C@@H](C)NC(=O)[C@H](C)NC(=O)[C@H](CC(C)C)N(C)C(=O)[C@H](C(C)C)NC(=O)[C@H](CC(C)C)N(C)C(=O)CN(C)C(=O)[C@H](CC)NC(=O)[C@H]1NC	
	2.7	3.64	10 (≈ 11.3 µg/mL)	CC[C@@H]1NC(=O)[C@H](CC(C)C)N(C)C(=O)[C@H](CC)N(C)C(=O)[C@H](CC(C)C)N(C)C(=O)[C@H](CC(C)C)N(C)C(=O)[C@@H](C)NC(=O)[C@H](C)NC(=O)[C@H](CC(C)C)N(C)C(=O)[C@H](C(C)C)NC(=O)[C@H](CC(C)C)N(C)C(=O)CN(C)C1=O	
		-1.78	17 (≈ 13.7 µg/mL)	CC[C@H](C)[C@@H]1NC(=O)[C@H](Cc2ccc(O)cc2)N(C)C(=O)[C@H](C)NC(=O)CN(C)C(=O)[C@@H]2CCCN2C(=O)[C@@H](Cc2ccccc2)N(C)C(=O)[C@H](CC(C)C)NC1=O (cyclo(A[NMeY]IL[dNMeF]P[Sar]))	
		-0.13	0.45 (≈ 0.396 µg/mL)	CC[C@H](C)[C@@H]1NC(=O)[C@H](Cc2ccc(O)cc2)N(C)C(=O)[C@H](Cc2ccccc2)NC(=O)CN(C)C(=O)[C@@H]2CCCN2C(=O)[C@@H](Cc2ccccc2)N(C)C(=O)[C@H](CC(C)C)NC1=O [CORDYHEPTAPEPTIDE A] (cyclo(F[NMeY]IL[dNMeF]P[Sar]))	
		-0.43	2.7 (≈ 2.34 µg/mL)	CC(C)C[C@@H]1NC(=O)[C@H](C(C)C)NC(=O)[C@H](Cc2ccc(O)cc2)N(C)C(=O)[C@H](Cc2ccccc2)NC(=O)CN(C)C(=O)[C@@H]2CCCN2C(=O)[C@@H](Cc2ccccc2)N(C)C1=O [Cordyheptapeptide C]	1.9
